≈ marks a conversion by molar mass, not a printed value.
What was measured:
[1] = tested on: Mycobacterium tuberculosis; test: Antitubercular activity against Mycobacterium tuberculosis after 6 days by resazurin dye reduction method; type: functional; conditions: 144 h; for MIC: read-out: MIC100
Procedure, shortened: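 M. tuberculosis grown aerobically at 37 °C in Middlebrook 7H9 with 0.5% glycerol, 0.05% Tyloxapol, 10% ADS enrichment; log-phase cultures (OD600 ~1) seeded at 1 × 10^5 cells/well, exposed to test substances 6 days. Resazurin added ~8 h, then formalin fixation (5% final); fluorescence ex 540/em 590 nm. Growth relative to rifampicin (0%) and DMSO (100%) controls; MIC90 = 90% growth inhibition.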

[2] = (§1) Cytotoxicity against human THP1 cells assessed as cell growth inhibition after 48 hrs by resazurin dye reduction method; type: cell-based, THP-1; conditions: human, THP-1 cells
Procedure, shortened: (§2)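 THP-1 human monocytic cells were grown in RPMI 1640 with 10% FBS, and MRC-5 fetal lung fibroblasts in DMEM with 10% FBS, at 37 °C in humidified 5% CO2. About 5 × 10^4 cells per well were exposed to compounds for 48 h, then to resazurin for about 3 h more. Fluorescence was read at ex 540/em 590 nm. Growth was set against uninoculated (0%) and untreated (100%) controls, and IC50 was taken as the concentration giving 50% growth inhibition.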

[3] = tested on: THP-1; test: as §1; type: cell-based; conditions: Homo sapiens, THP-1, 48 h; procedure, shortened: as §2
[4] = (§3) Cytotoxicity against human MRC5 cells assessed as cell growth inhibition after 48 hrs by resazurin dye reduction method; type: cell-based; conditions: human, MRC5 cells; procedure, shortened: as §2
[5] = tested on: MRC5; test: as §3; type: cell-based; conditions: Homo sapiens, MRC5, 48 h; procedure, shortened: as §2

| SMILES | MIC90 [1] | MIC [1] | IC90 at 48 h [2] | IC50 [3] | IC90 at 48 h [4] | IC50 [5] |
| --- | --- | --- | --- | --- | --- | --- |
| CC[C@@H](C)[C@@H]1NC(=O)[C@H](C(C)C)NC(=O)[C@@H]2C[C@@H](O)CN2C(=O)[C@H]([C@@H](C)CC)N/C=C(\C(=O)N2CCC[C@H]2C(=O)N[C@H](C(=O)N[C@@H](Cc2ccccc2)C(=O)NCC(N)=O)[C@@H](C)CC)NC(=O)[C@H](CC(C)C)NC(=O)[C@@H]2CCCN2C(=O)[C@@H]2CCCN2C(=O)[C@H](CC(C)C)NC1=O [CALLYAERIN A] | 2 µM (≈ 2.72 µg/mL) | 6 µM (≈ 8.15 µg/mL) | 50 µM | 30 µM | 40 µM | 20 µM |
| COC1NC(=O)N/C1=C\[C@@H]1N/C=C(/C(=O)N2CCC[C@H]2C(=O)N[C@@H](CC(C)C)C(=O)N[C@@H](Cc2ccccc2)C(=O)NCC(N)=O)NC(=O)[C@H](C(C)C)NC(=O)[C@@H]2CCCN2C(=O)[C@@H]2CCCN2C(=O)[C@H](CC(C)C)NC(=O)[C@H](CC(C)C)NC(=O)[C@@H]2C[C@@H](O)CN2C1=O (stereo partly drawn) | > 100 µM |  |  | > 10 µM |  | > 10 µM |
| CC(C)C[C@H](NC(=O)[C@@H]1CCCN1C(=O)/C1=C/N[C@@H](CC(C)C)C(=O)N2CCC[C@H]2C(=O)N[C@@H](Cc2ccccc2)C(=O)N[C@@H](Cc2ccccc2)C(=O)N2CCC[C@H]2C(=O)N2CCC[C@H]2C(=O)N[C@@H](C(C)C)C(=O)N1)C(=O)N[C@@H](Cc1ccccc1)C(=O)NCC(N)=O | > 100 µM |  |  | > 10 µM |  | > 10 µM |
| NNC(=O)c1ccncc1 [ISONIAZID] | 0.625 µM (≈ 0.0857 µg/mL) | 1.25 µM (≈ 0.171 µg/mL) |  |  |  |  |
| CC[C@H](C)[C@H](NC(=O)[C@@H](NC(=O)[C@@H]1CCCN1C(=O)/C1=C/N[C@@H](CC(C)C)C(=O)N2CCC[C@H]2C(=O)N[C@@H](Cc2ccccc2)C(=O)N[C@@H](Cc2ccccc2)C(=O)N2CCC[C@H]2C(=O)N2CCC[C@H]2C(=O)N[C@@H](C(C)C)C(=O)N1)[C@@H](C)CC)C(=O)NCC(=O)O [CALLYAERIN E] | 100 µM (≈ 126 µg/mL) |  |  | > 10 µM |  | > 10 µM |
| CC[C@H](C)[C@H](NC(=O)[C@H](Cc1ccccc1)NC(=O)[C@@H]1CCCN1C(=O)/C1=C/N[C@@H](Cc2ccccc2)C(=O)N2CCC[C@H]2C(=O)N[C@@H](Cc2ccccc2)C(=O)NCC(=O)N[C@@H](CC(C)C)C(=O)N2CCC[C@H]2C(=O)N2CCC[C@H]2C(=O)N[C@@H](Cc2ccccc2)C(=O)N1)C(=O)N[C@@H](CC(=O)O)C(=O)O | > 100 µM |  |  | > 10 µM |  | > 10 µM |
| CC[C@H](C)[C@@H]1NC(=O)[C@H](CCC(=O)O)NC(=O)[C@@H]2C[C@@H](O)CN2C(=O)[C@H]([C@@H](C)CC)N/C=C(/C(=O)N2CCC[C@H]2C(=O)N[C@@H](CC(C)C)C(=O)N[C@@H](Cc2ccccc2)C(N)=O)NC(=O)[C@H](CC(C)C)NC(=O)[C@@H]2CCCN2C(=O)[C@@H]2CCCN2C(=O)[C@H](C(C)C)NC1=O | > 100 µM |  |  | > 10 µM |  | > 10 µM |
| CC[C@H](C)[C@H](NC(=O)[C@@H](NC(=O)[C@@H]1CCCN1C(=O)/C1=C/N[C@@H](Cc2ccccc2)C(=O)N2CCC[C@H]2C(=O)N[C@@H](CC(C)C)C(=O)N[C@@H](Cc2ccccc2)C(=O)N2CCC[C@H]2C(=O)N2CCC[C@H]2C(=O)N[C@@H](C(C)C)C(=O)N1)[C@@H](C)CC)C(=O)NCC(N)=O | > 100 µM |  |  | > 10 µM |  | > 10 µM |
| CC[C@H](C)[C@H](NC(=O)[C@H](Cc1ccccc1)NC(=O)[C@H](CC(C)C)NC(=O)[C@@H]1CCCN1C(=O)/C1=C\N[C@@H](C(C)C)C(=O)N2CCC[C@H]2C(=O)N[C@@H](C(C)C)C(=O)N[C@@H](Cc2ccccc2)C(=O)N2CCC[C@H]2C(=O)N1)C(=O)O [CALLYAERIN F] | 50 µM (≈ 54.8 µg/mL) |  |  | > 10 µM |  | > 10 µM |
| CC[C@@H](C)[C@@H]1NC(=O)[C@H]([C@@H](C)CC)NC(=O)[C@@H]2C[C@@H](O)CN2C(=O)[C@H]([C@H](C)CC)N/C=C(\C(=O)N2CCC[C@H]2C(=O)N[C@H](C(=O)N[C@H](C(=O)O)[C@@H](C)CC)[C@@H](C)CC)NC(=O)[C@H](CC(C)C)NC(=O)[C@@H]2CCCN2C(=O)[C@@H]2CCCN2C(=O)[C@H](CC(C)C)NC1=O [CALLYAERIN B] | 5 µM (≈ 6.41 µg/mL) | 10 µM (≈ 12.8 µg/mL) | 30 µM | 5 µM | 6 µM | 2 µM |
| CO[C@H]1/C=C/O[C@@]2(C)Oc3c(C)c(O)c4c(O)c(c(/C=N/N5CCN(C)CC5)c(O)c4c3C2=O)NC(=O)/C(C)=C\C=C\[C@H](C)[C@H](O)[C@@H](C)[C@@H](O)[C@@H](C)[C@H](OC(C)=O)[C@@H]1C [RIFAMPIN] | < 0.1 µM | 0.5 µM (≈ 0.411 µg/mL) | > 100 µM | > 100 µM | > 100 µM | > 100 µM |
| CC[C@@H](CO)NCCN[C@@H](CC)CO [ETHAMBUTOL] | 1.25 µM (≈ 0.255 µg/mL) | 5 µM (≈ 1.02 µg/mL) |  |  |  |  |

— ChEMBL document CHEMBL3596113, “Callyaerins from the Marine Sponge Callyspongia aerizusa: Cyclic Peptides with Antitubercular Activity” (J Nat Prod, 2015)
